Data set [1] concerns Mus musculus. In words: Induction of Nrf2-mediated GCLM gene expression in small intestine of C57BL/6 mouse at 50 mg/kg, po administered as single dose measured after 24 hrs by RT-PCR analysis related to control. The data set is classed as functional. The essentials: (§1)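 Male C57BL/6 mice (7 weeks, AIN 76A diet; n=4) given a single 50 mg/kg oral gavage of compound, sulforaphane, or vehicle (10% DMSO + 10% Cremophor EL + 80% PBS). Small intestine harvested 24 h later; GCLM and NQO1 mRNA measured by TaqMan qRT-PCR with β-actin normalization.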

The target of data set [2] is T1, Nuclear factor erythroid 2-related factor 2 (Homo sapiens) (UniProt Q16236).
T1 sequence (whole entry): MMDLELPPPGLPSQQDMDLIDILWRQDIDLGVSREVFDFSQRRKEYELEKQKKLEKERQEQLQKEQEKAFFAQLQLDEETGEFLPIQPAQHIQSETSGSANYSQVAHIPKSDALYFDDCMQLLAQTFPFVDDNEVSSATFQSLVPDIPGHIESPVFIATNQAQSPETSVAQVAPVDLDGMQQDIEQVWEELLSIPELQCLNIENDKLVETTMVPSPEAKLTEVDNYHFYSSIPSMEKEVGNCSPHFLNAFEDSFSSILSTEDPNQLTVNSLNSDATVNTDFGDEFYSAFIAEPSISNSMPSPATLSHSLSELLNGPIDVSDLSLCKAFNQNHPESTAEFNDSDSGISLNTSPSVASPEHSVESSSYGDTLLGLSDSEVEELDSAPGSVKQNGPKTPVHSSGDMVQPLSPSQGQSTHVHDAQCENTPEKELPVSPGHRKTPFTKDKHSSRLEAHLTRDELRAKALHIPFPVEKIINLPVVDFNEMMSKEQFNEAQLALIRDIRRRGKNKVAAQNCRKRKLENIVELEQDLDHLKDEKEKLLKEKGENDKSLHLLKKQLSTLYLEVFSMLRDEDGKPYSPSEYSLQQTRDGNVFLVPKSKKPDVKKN
In words: Induction of Nrf2-mediated NQO1 gene expression in human BEAS2B cells at 10 uM after 16 hrs by RT-PCR analysis relative to untreated control. The data set is classed as functional, cell-based. In outline: (§2)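 Beas-2B cells (DMEM:F12, 10% FBS) plated 24 h, then exposed to 10 µM compound in DMSO (final ≤0.1%) for 16 h; sulforaphane as positive control. Total RNA extracted, reverse transcribed with random hexamers, GCLM and NQO1 mRNA quantified by TaqMan qRT-PCR, fold change vs DMSO. Representative of 3 independent experiments, quadruplicate wells.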

For data set [3], the target named is T1, Nuclear factor erythroid 2-related factor 2 (Homo sapiens). In words: Induction of Nrf2-mediated GCLM gene expression in human BEAS2B cells at 10 uM after 16 hrs by RT-PCR analysis relative to untreated control. The data set is classed as functional, cell-based. In outline:
as §2

Data set [4] has as its system Mus musculus. In words: Induction of Nrf2-mediated NQO1 gene expression in small intestine of C57BL/6 mouse at 50 mg/kg, po administered as single dose measured after 24 hrs by RT-PCR analysis related to control. The data set is classed as functional. The essentials:
as §1

Data set [5] can be described thus: Cytotoxicity against human BEAS2B cells assessed as cell viability after 24 hrs by MTT assay. The settings on record: read-out: Activity. The data set is classed as cell-based, BEAS-2B. The arrangement: concentration or dose not given beside the values. In outline: (§3)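 Beas-2B cells treated with compound or DMSO vehicle (0.1%) for 24 h; MTT (5 mg/ml in serum-free medium) added for the last 4 h, formazan dissolved in DMSO after PBS wash, absorbance read at 570 nm. Viability also checked by trypan blue exclusion.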
Background: Tetrazolium dyes change colour on reduction, which living cells bring about.

For data set [6], the target named is T1, Nuclear factor erythroid 2-related factor 2 (Homo sapiens). In words: Induction of Nrf2-mediated GCLM gene expression in human BEAS2B cells at […] 24 hrs by RT-PCR analysis. The data set is classed as functional, cell-based. In outline:
(§4)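 Beas-2B cells co-incubated with 10 µM compound with or without N-acetylcysteine (10 mM); cells harvested 24 h later. GCLM, NQO1 and HO-1 mRNA quantified by TaqMan qRT-PCR, normalized to β-actin. Representative of 3 independent experiments, triplicate wells.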

For data set [7] the target is unchanged. In words: Induction of Nrf2-mediated NQO1 gene expression in human BEAS2B cells at […] 24 hrs by RT-PCR analysis. The data set is classed as functional, cell-based. In outline:
as §4

Data set [8] shares this target. In words: Induction of Nrf2-mediated HO1 gene expression in human BEAS2B cells at […] 24 hrs by RT-PCR analysis. The data set is classed as functional, cell-based. In outline:
as §4

Data set [9] can be described thus: Cytotoxicity against human BEAS2B cells assessed as cell viability at 20 uM after 24 hrs by MTT assay relative to sulforaphane. The data set is classed as cell-based. The settings on record: beas-2b. The essentials: as §3
In data set [10] the target is T1, Nuclear factor erythroid 2-related factor 2 (Homo sapiens). In words: Induction of Nrf2-mediated NQO1 gene expression in human BEAS2B cells at 10 uM after 24 hrs by RT-PCR analysis in presence of 10 mM N-acetylcysteine. The data set is classed as functional, cell-based. The essentials:
as §4

Data set [11] has the same target. In words: Induction of Nrf2-mediated HO1 mRNA expression in human BEAS2B cells at 10 uM after 48 hrs by RT-PCR analysis relative to sulforaphane. The data set is classed as functional, cell-based. The essentials: (§5)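 Time course in Beas-2B cells at 10 µM compound: GCLM, NQO1 and HO-1 mRNA measured 6, 12, 24 and 48 h after treatment by TaqMan qRT-PCR, β-actin normalization. Representative of 3 independent experiments, triplicate wells.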

The target is the same in data set [12]. In words: Induction of Nrf2-mediated NQO1 mRNA expression in human BEAS2B cells after 24 hrs by RT-PCR analysis. The data set is classed as functional, cell-based. In outline:
(§6)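 Beas-2B cells exposed for 24 h to 2.5, 5, 10 or 20 µM compound in DMSO (final ≤0.1%), sulforaphane as comparator. GCLM, NQO1 and HO1 mRNA measured by TaqMan qRT-PCR, normalized to β-actin. Representative of 3 independent experiments, triplicate wells.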

Data set [13] shares this target. In words: Induction of Nrf2-mediated GCLM mRNA expression in human BEAS2B cells at 10 uM after 48 hrs by RT-PCR analysis. The data set is classed as functional, cell-based. In outline: as §5
For data set [14] the target is unchanged. In words: Induction of Nrf2-mediated NQO1 mRNA expression in human BEAS2B cells at 10 uM after 24 hrs by RT-PCR analysis relative to sulforaphane. The data set is classed as functional, cell-based.
For data set [15] the target is unchanged. In words: Induction of Nrf2-mediated HO1 gene expression in human BEAS2B cells at 10 uM after 24 hrs by RT-PCR analysis in presence of 10 mM N-acetylcysteine. The data set is classed as functional, cell-based. In outline: as §4
Data set [16] has as its system Mus musculus. In words: Induction of Nrf2-mediated NQO1 gene expression in small intestine of C57BL/6 mouse at 50 mg/kg, po administered as single dose measured after 24 hrs by RT-PCR analysis related to sulforaphane. The data set is classed as functional. In outline:
as §1

The target in data set [17] is T1, Nuclear factor erythroid 2-related factor 2 (Homo sapiens). In words: Induction of Nrf2-mediated HO1 mRNA expression in human BEAS2B cells at 10 uM after 24 hrs by RT-PCR analysis relative to sulforaphane. The data set is classed as functional, cell-based.
The target is the same in data set [18]. In words: Induction of Nrf2-mediated HO1 mRNA expression in human BEAS2B cells after 24 hrs by RT-PCR analysis. The data set is classed as functional, cell-based. In outline:
as §6

For data set [19] the target is unchanged. In words: Induction of Nrf2-mediated GCLM mRNA expression in human BEAS2B cells after 24 hrs by RT-PCR analysis. The data set is classed as functional, cell-based. In outline: as §6
The target is the same in data set [20]. In words: Induction of Nrf2-mediated NQO1 mRNA expression in human BEAS2B cells at 10 uM after 48 hrs by RT-PCR analysis relative to sulforaphane. The data set is classed as functional, cell-based. In outline: as §5
Data set [21] shares this target. In words: Induction of Nrf2-mediated GCLM mRNA expression in human BEAS2B cells at 10 uM after 6 hrs by RT-PCR analysis. The data set is classed as functional, cell-based. In outline:
as §5

For data set [22] the target is unchanged. In words: Induction of Nrf2-mediated HO1 mRNA expression in human BEAS2B cells at 10 uM after 6 hrs by RT-PCR analysis relative to sulforaphane. The data set is classed as functional, cell-based. The essentials:
as §5

Data set [23] concerns Mus musculus. In words: Induction of Nrf2-mediated GCLM gene expression in small intestine of C57BL/6 mouse at 50 mg/kg, po administered as single dose measured after 24 hrs by RT-PCR analysis related to sulforaphane. The data set is classed as functional. In outline: as §1
In data set [24] the target is T1, Nuclear factor erythroid 2-related factor 2 (Homo sapiens). In words: Induction of Nrf2-mediated NQO1 gene expression in human BEAS2B cells overexpressing ARE luciferase reporter plasmid after 16 hrs by chemiluminescence assay. The data set is classed as functional, cell-based. The essentials: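 Beas-2B cells stably transfected with NQO1-ARE luciferase reporter (blasticidin 6 µg/ml selection) seeded at 10,000 cells/well for 16 h, then exposed to graded compound concentrations or DMSO for 16 h. Luciferase activity read by chemiluminescence as relative luminescence intensity. Representative of 3 independent experiments, quadruplicate wells.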

The target is the same in data set [25]. In words: Induction of Nrf2-mediated GCLM gene expression in human BEAS2B cells at 10 uM after 24 hrs by RT-PCR analysis in presence of 10 mM N-acetylcysteine. The data set is classed as functional, cell-based. In outline: as §4
For data set [26] the target is unchanged. In words: Induction of Nrf2-mediated NQO1 mRNA expression in human BEAS2B cells at 20 uM after 24 hrs by RT-PCR analysis.
For data set [27] the target is unchanged. In words: Induction of Nrf2-mediated GCLM mRNA expression in human BEAS2B cells at 20 uM after 24 hrs by RT-PCR analysis. The data set is classed as functional, cell-based. The essentials:
as §6

Consider 10 molecules from ChEMBL document CHEMBL1799988, “Novel chalcone derivatives as potent Nrf2 activators in mice and human lung epithelial cells” (J Med Chem, 2011).

Molecules are shown by their SMILES. Calls of active or inactive are those of the source. The rule behind the calls is not given here.

For `COc1ccc(C(=O)/C=C/c2ccccc2C(F)(F)F)cc1`, the outcome in data set [1] and in data set [4] was Active. Further, the fold change (FC) in [2] worked out at 4.6; in data set [3], 5.4. Also, the viability at 24 h in data set [5] came out at 96%.
Take `COc1cccc(OC)c1C(=O)/C=C/c1ccccc1C(F)(F)F`: the result in data set [1] and in data set [4] was Active. The values for the fold change (FC) in data set [2] and in [3] were 5.3 and 5.7, respectively. Also, in [5], the viability at 24 h was determined as 101%.
As for `COc1ccc(C(=O)/C=C/c2ccccc2C(F)(F)F)c(OC)c1OC`, the result in data set [1] and in data set [4] was Active. The fold change (FC) worked out at 4.1 in data set [2] and 5.4 in [3]. The viability at 24 h in data set [5] was 102%.
For `COc1cccc(C(=O)/C=C/c2ccccc2C(F)(F)F)c1`, the outcome in data set [1] and in data set [4] was Active. In addition, the fold change (FC) is 4.3 in [2] and 5.6 in [3]. For the same molecule, the viability at 24 h in [5] was determined as 96.6%.
Regarding `CC(=O)N[C@@H](CS)C(=O)O`, the result in data set [6], in data set [7] and in data set [8] was inactive.
For the molecule `O=C(/C=C/c1ccccc1C(F)(F)F)c1ccccc1`, the result in data set [1] and in [4] was Active. Moreover, the fold change (FC) in data set [2] turned out to be 5.3; in [3], 5. Besides, in [5], the viability at 24 h worked out at 145%.
Consider `COc1cc(OC)c(C(=O)/C=C/c2ccccc2C(F)(F)F)c(OC)c1`, for which the outcome in data set [1] and in data set [4] was Active. In addition, the results for the fold change (FC) in data set [2] and in data set [3] were 4.3 and 4.4, respectively. Further, in data set [5], the viability at 24 h worked out at 145%.
Turning to `COc1ccc(C(=O)/C=C/c2ccccc2C(F)(F)F)c(OC)c1`, the outcome in data set [1] and in data set [4] was Active. Further, the fold change (FC) was 4.5 in data set [2] and 5.4 in data set [3]. The viability at 24 h in data set [5] came to 105%.
On to `C[S+]([O-])CCCCN=C=S` (configuration not stated) [SULFORAPHANE], for which the outcome in [1] and in data set [4] was Active. In addition, the figures for the fold change (FC) in [2] and in [3] were 3.6 and 2.7, respectively. In addition, the viability at 24 h in [5] was found to be 97.3%.
For the molecule `COc1ccccc1C(=O)/C=C/c1ccccc1C(F)(F)F`, the “fold change (FC)” value in [1] stood at 6; in data set [2] it was 4.6; in [16], 5; in data set [3] it was 4.5; in data set [17], 6; in data set [21], 7. In addition, the fold change (FC) in [22] stood at 150; in data set [23], 3; in data set [4], 10; in data set [26] it was 10; in data set [27], 5. For the same molecule, the Activity result is “Non-toxic” in [9]; “Dose-dependent effect” in data set [12]; “Dose-dependent effect” in data set [18]; “Dose-dependent effect” in data set [19]; “Dose-dependent effect” in data set [24]. Besides, the result in data set [10], in [14], in [15], in data set [20] and in [25] was Active. For the same molecule, the result in data set [11] and in data set [13] was inactive. The viability at 24 h in [5] amounted to 101%.
